Among the data in ChEMBL document CHEMBL1135442, “6-Chloropyridazin-3-yl derivatives active as nicotinic agents: synthesis, binding, and modeling studies” (J Med Chem, 2002) are Ki values, retold here.

This test is described as follows: Inhibition of [3H]cytisine binding to rat cerebral cortical membrane neuronal Nicotinic acetylcholine receptor. A digest of the protocol:
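Rat cerebral cortical membranes, thawed, washed, resuspended in Tris-HCl 50 mM buffer with NaCl 120, KCl 5, MgCl2 1, CaCl2 2.5 mM (pH 7.4 at 4 °C), centrifuged 45000g 20 min. 150-200 µg protein incubated with 0.7 nM [3H]-(-)-cytisine and varied test concentrations, 75 min at 4 °C, triplicate. Nonspecific binding defined with 10 µM (-)-nicotine. Ki values reported.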
For orientation: Ki means the dissociation constant of the complex between target and ligand, obtained from inhibition or displacement. Lower therefore signals tighter binding. As for `Clc1ccc(N2CCCNCC2)nn1`, the Ki worked out at 1.5 nM.

Turning to `Clc1ccc(N2CCNCC2)nn1`, the Ki worked out at 32 nM.

`C[N+]1(C)C2CCC1CN(c1ccc(Cl)nn1)C2`: affinity was put at a Ki of 2.3 nM. This Ki is about 14-fold lower than that of the compound before. Compound `CN1CCN(c2ccc(Cl)nn2)CC1` had a Ki of 14 nM. `C[N+]1(C)CCCN(c2ccc(Cl)nn2)CC1` registered a Ki of 120 nM. This Ki is about 8.6-fold higher than that of the compound before. Consider `CN1C2CCC1CN(c1ccc(Cl)nn1)C2`, for which the affinity corresponds to a Ki of 39 nM.

In the case of `CN1CCCN(c2ccc(Cl)nn2)CC1`, the affinity, expressed as Ki, was 220 nM. `Clc1ccc(N2CC3CCC(C2)N3)nn1` displayed a Ki of 4.1 nM.
